Test results as given in ChEMBL document CHEMBL1135768, “Design, synthesis, and SAR of tachykinin antagonists: modulation of balance in NK(1)/NK(2) receptor antagonist activity” (J Med Chem, 2002).

Legend:
[1] = molecular target: Substance-P receptor (Cavia porcellus) (UniProt P30547); assay: Effective dose concentration required for In vivo binding affinity towards Tachykinin receptor 1 after oral administration in presence of agonist ASMSP in guinea pig pulmonary tissue in lung plasma extravation assay; assay type: organism-based
Method in brief: (§1)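 Guinea pig lung plasma extravasation model. Antagonist dosed orally; NK1-selective agonist ASMSP challenge 2 h postdose. Single ED50 calculated from dose response in three to six animals per dose over 4–5 dose levels, doses staggered across several days.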

[2] = Bioavailability in dog (dose 1-10 uM/kg i.v.); assay type: ADME, organism-based, Canis lupus familiaris; details: in vivo, iv
Method in brief: (§2)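 Compound given to rat (n = 3) or dog (n = 1) by iv bolus at 1–10 μmol/kg, or orally at 10–100 μmol/kg, as a solution in 75% poly(ethylene glycol) 400 in normal saline.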

[3] = molecular target: T1, Substance-K receptor (Oryctolagus cuniculus) (UniProt P79218); assay: Tested for the binding affinity towards tachykinin receptor 2 (NK2) in rabbit pulmonary artery tissue
T1 sequence (whole entry): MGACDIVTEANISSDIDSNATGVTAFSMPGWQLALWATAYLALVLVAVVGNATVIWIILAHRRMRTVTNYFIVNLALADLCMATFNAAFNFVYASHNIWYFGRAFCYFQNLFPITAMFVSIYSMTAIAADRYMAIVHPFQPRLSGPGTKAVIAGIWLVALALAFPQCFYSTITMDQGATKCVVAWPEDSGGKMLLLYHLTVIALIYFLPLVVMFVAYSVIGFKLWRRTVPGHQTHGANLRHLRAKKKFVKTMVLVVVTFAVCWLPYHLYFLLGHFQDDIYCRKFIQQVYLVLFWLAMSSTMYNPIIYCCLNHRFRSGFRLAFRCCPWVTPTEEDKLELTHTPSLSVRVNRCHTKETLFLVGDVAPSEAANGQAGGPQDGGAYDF

[4] = Bioavailability in rat (dose 1-10 uM/kg i.v.); assay type: ADME, organism-based; details: in vivo, iv; method in brief: as §2
[5] = molecular target: T2, Substance-K receptor (Homo sapiens, UniProt P21452); assay: Inhibition of binding of [3H]NKA to human Tachykinin receptor 2 (NK2) expressed in mouse erythroleukemia cells; assay type: cell-based
T2 sequence (P21452 whole entry): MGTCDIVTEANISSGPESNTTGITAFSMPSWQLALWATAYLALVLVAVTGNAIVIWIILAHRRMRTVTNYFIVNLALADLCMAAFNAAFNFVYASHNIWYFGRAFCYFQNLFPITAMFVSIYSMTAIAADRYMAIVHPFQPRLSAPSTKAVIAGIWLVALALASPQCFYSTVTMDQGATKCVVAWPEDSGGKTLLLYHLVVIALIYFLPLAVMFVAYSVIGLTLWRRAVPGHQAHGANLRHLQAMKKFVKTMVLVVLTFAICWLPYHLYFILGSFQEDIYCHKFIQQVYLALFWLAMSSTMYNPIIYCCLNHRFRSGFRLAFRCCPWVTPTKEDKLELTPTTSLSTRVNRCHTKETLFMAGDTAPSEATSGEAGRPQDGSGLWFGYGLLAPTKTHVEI

[6] = molecular target: T3, Substance-K receptor (Cavia porcellus) (UniProt Q64077); assay: Effective dose concentration required for In vivo binding affinity towards Tachykinin receptor 2 (NK2) receptor after oral administration in presence of agonist BANK in guinea pig pulmonary tissue in pulmonary mechanics assay
T3 sequence (whole entry): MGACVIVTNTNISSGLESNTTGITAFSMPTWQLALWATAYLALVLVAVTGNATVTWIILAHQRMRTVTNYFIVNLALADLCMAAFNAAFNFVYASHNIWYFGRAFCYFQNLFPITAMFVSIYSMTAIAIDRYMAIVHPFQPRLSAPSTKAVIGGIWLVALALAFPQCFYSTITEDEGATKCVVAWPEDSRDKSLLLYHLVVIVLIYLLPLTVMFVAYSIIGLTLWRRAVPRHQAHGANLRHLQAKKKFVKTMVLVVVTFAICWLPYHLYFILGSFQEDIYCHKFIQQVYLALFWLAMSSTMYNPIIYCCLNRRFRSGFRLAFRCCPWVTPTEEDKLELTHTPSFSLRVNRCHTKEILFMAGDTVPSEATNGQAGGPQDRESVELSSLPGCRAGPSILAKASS

[7] = molecular target: Substance-P receptor (Homo sapiens, UniProt P25103); assay: Inhibition of binding of [3H]SP to Tachykinin receptor 1 of human tachykinin receptor expressed in mouse erythroleukemia cells; assay type: cell-based
[8] = molecular target: Substance-P receptor (Cavia porcellus) (UniProt P30547); assay: In vivo potency as dose ratio (ED50 ratio for Tachykinin receptor 1 in presence and absence of antagonist) in guinea pig PMM after intravenous administration at a dose 10 uM/Kg
[9] = molecular target: T3, Substance-K receptor (Cavia porcellus); assay: In vivo binding affinity towards Tachykinin receptor 2 (NK2) receptor after oral administration in presence of agonist BANK in guinea pig pulmonary tissue in pulmonary mechanics assay
[10] = molecular target: T3, Substance-K receptor (Cavia porcellus); assay: In vivo potency as dose ratio (ED50 ratio for Tachykinin receptor 2 (NK2) in presence and absence of antagonist) in guinea pig PMM after intravenous administration at a dose 10 uM/Kg
[11] = molecular target: T4, Neuromedin-K receptor (Homo sapiens, UniProt P29371); assay: Inhibition of binding of [125I]MPNI to human Tachykinin receptor 3 (NK3) expressed in mouse erythroleukemia cells; assay type: cell-based
T4 sequence (P29371 whole entry): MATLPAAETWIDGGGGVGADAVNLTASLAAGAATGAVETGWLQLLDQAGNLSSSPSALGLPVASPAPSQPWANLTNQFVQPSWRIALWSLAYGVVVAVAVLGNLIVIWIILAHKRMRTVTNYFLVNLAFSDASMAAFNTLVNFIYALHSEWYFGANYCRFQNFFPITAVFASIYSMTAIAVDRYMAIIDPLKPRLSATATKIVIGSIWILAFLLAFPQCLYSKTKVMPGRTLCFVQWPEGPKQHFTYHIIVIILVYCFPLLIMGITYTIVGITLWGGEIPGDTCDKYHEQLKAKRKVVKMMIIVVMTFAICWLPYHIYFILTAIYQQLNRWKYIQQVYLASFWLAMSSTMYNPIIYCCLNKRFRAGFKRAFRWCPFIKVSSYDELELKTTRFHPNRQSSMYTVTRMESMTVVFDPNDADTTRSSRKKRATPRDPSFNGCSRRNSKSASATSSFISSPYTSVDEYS

[12] = molecular target: T3, Substance-K receptor (Cavia porcellus); assay: In vivo potency as dose ratio (ED50 ratio for Tachykinin receptor 2 (NK2) in presence and absence of antagonist) in guinea pig PMM after oral administration at a dose 30 uM/Kg
[13] = molecular target: Substance-P receptor (Cavia porcellus) (UniProt P30547); assay: In vivo potency as dose ratio (ED50 ratio for Tachykinin receptor 1 in presence and absence of antagonist) in guinea pig PMM after oral administration at a dose 30 uM/Kg
[14] = test system: Substance-P receptor (Oryctolagus cuniculus); assay: Tested for the binding affinity towards tachykinin receptor 1 (NK1) in rabbit pulmonary artery tissue
[15] = molecular target: Substance-P receptor (Cavia porcellus) (UniProt P30547); assay: In vivo binding affinity towards Tachykinin receptor 1 after oral administration in presence of agonist ASMSP in guinea pig pulmonary tissue in lung plasma extravation assay; assay type: organism-based; method in brief: as §1
[16] = molecular target: T2, Substance-K receptor; assay: Inhibition of binding of [3H]NKA to human Tachykinin receptor 2 (NK2) in mouse erythroleukemia cells
[17] = molecular target: T3, Substance-K receptor (Cavia porcellus); assay: In vivo binding affinity towards Tachykinin receptor 2 (NK2) after oral administration in presence of agonist BANK in guinea pig pulmonary tissue in pulmonary mechanics assay

Sequence of Substance-P receptor (Cavia porcellus) (P30547 whole entry): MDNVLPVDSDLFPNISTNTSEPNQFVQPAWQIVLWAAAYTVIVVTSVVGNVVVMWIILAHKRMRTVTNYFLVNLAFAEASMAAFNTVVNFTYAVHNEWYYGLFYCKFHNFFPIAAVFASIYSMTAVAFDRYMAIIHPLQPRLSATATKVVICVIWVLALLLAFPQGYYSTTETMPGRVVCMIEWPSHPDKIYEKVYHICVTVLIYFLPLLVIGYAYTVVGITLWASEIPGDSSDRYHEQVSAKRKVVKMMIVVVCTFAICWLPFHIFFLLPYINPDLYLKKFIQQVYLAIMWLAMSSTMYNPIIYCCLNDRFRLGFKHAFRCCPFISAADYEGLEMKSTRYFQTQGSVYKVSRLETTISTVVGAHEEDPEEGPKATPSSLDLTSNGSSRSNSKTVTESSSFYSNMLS
Sequence of Substance-P receptor (P25103 whole entry): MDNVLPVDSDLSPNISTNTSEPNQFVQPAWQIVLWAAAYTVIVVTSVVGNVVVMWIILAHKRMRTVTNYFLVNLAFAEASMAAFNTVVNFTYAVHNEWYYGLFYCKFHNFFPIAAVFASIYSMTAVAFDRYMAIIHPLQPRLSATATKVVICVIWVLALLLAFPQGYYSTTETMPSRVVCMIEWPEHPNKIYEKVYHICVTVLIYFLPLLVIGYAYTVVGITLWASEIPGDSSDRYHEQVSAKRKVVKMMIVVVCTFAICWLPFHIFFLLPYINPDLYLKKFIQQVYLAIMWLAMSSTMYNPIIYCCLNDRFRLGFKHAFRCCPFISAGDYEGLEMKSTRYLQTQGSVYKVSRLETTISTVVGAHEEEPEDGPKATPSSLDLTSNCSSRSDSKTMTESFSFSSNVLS

Row | ED50 [1] [µmol/kg] | bioavailability [2] [%] | pKB [3] | bioavailability [4] [%] | Ki [5] [pM] | ED50 [6] [µmol/kg] | Ki [7] [pM] | dose ratio [8] | ED50 [9] [µmol/kg] | dose ratio [10] | Ki [11] [pM] | dose ratio [12] | dose ratio [13] | pKB [14] | ED50 [15] [µmol/kg] | Ki [16] [pM] | ED50 [17] [µmol/kg] | SMILES
1 | 0.6 | 18 | 8.26 | 9 | 640 | 13 | 120 |  |  |  |  |  |  |  |  |  |  | CN(C[C@@H](CCN1CCC(c2ccccc2[S@+](C)[O-])CC1)c1ccc(Cl)c(Cl)c1)C(=O)c1cc(C#N)cc2ccccc12
2 |  |  | 8.2 |  | 35000 |  | 270 | 384 | 9.3 | 155 | 9400 | 49 | 50 | 8.7 | 0.5 |  |  | CNC(=O)C1(N2CCCCC2=O)CCN(CC[C@H](CN(C)C(=O)c2c(OC)c(C#N)cc3ccccc23)c2ccc(Cl)c(Cl)c2)CC1
3 |  | 18 | 8.7 | 7 |  |  | 140 |  |  |  | 39000 |  |  |  | 1 | 340 | 3 | COc1ccc(C2CCN(CC[C@H](CN(C)C(=O)c3cc(C#N)cc4ccccc34)c3ccc(Cl)c(Cl)c3)CC2)c([S@+](C)[O-])c1
